High-throughput results: PubChem BioAssay, SRMLSC
PostGolgi yeast: growth inhibition of a yeast mutant, post-Golgi transport screen; post-Golgi transport phenotypic cell assay; inhibition, % at 10 µM; 98,000 tested, 0.9% active; AID 739;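 note: yeast cells grown in 1536-well plates; yeast grown about 18 h at 30C before absorbance read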
Ecoli tolC: growth inhibitors of E. coli BW25113 tolC mutant; OD615; growth inhibition, % at 10 µM (by protocol); 65,000 tested, 2.2% active;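 active = growth inhibition at or above a cutoff equal to the mean over every tested compound plus 3 SD, cut at about 60% in these data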;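 note: growth measured after 20 h incubation at 37 °C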
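Test system: tolC-deleted E. coli BW25113; medium: LB with kanamycin 50 µg/mL; compound: single-point testing at 10 µM; incubation: 20 h compound exposure of bacteria at 37 °C; signal: OD at 615 nm; evaluation: growth inhibition in percent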
Ecoli WT expand: blocks growth of wild type E. coli BW25113; growth inhibition, % at 100 µM; 98,000 tested, 0.15% active; OD600 absorbance;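 active = growth inhibition above about 50% at one test dose, limit read from the data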;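 note: growth measured after 20 h incubation at 37 °C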
PostGolgi ctrl: yeast control strain growth, post-Golgi counter-screen; inhibition, % at 10 µM; efflux-deficient yeast background strain, growth absorbance A615, 16 h; 98,000 tested, 5% active
HER2 expr 66K: lowers expression of human Her2 kinase. AID 645. SKBR-3 HER2 protein level, AlphaScreen, 18-24 h; stronger effect = lower value. P04626. 65,000 tested, 0.69% active. HER2 level % of control, % at 10 µM;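 active = HER2 level under 5% of the carrier-only control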;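 note: lower value means stronger loss of Her2 protein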
Target sequence (P04626 whole entry, looked up): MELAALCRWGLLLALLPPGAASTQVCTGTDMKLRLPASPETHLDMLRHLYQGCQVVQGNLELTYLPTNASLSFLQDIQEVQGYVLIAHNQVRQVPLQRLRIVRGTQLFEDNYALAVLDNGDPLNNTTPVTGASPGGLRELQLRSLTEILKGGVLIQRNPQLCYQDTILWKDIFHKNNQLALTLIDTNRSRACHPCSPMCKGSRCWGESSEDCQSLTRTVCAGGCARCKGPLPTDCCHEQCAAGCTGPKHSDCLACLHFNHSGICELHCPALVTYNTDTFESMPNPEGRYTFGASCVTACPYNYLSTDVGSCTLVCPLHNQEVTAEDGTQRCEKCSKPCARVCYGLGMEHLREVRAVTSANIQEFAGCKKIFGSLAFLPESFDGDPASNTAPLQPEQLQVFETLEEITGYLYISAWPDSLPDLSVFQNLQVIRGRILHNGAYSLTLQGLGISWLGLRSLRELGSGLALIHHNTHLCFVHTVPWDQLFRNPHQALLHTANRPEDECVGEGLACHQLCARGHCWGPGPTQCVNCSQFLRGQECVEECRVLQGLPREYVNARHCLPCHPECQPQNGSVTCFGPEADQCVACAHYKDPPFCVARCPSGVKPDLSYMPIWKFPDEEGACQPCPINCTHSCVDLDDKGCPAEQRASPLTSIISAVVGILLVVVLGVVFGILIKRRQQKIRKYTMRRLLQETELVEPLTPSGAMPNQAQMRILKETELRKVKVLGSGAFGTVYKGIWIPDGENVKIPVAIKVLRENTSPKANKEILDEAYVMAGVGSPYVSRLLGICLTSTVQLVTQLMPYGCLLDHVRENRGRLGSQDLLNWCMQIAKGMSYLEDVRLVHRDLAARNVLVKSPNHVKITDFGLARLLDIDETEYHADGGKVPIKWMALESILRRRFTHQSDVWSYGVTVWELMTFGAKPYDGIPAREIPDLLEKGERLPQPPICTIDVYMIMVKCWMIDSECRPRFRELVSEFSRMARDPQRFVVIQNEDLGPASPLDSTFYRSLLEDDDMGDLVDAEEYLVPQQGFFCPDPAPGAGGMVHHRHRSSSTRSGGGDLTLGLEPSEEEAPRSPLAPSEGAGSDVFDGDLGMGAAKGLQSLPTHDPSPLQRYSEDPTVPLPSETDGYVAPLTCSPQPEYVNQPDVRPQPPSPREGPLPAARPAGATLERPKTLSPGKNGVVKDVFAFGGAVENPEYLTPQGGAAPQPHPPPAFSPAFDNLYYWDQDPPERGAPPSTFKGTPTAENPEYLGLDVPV
Each line names hits and unclear results; the compound was inactive in the other large screens. In the library only some 6.6% were active in any assay of this set; here they are far more common. Cut-off read from the data, not from the text of the source, unless noted: active = inhibition above about 30%; inactive = the rest.

CN(c1ccccc1)C(c1ccc(F)cc1)c1nnnn1C1CCCC1 (configuration not stated)	Ecoli tolC 73
CCN(CC(F)(F)C(F)F)S(=O)(=O)c1ccc(NC(=O)OC)cc1	none
COCc1cc(CN2CCCC2)c(O)c2ncccc12	none
O=C(Nc1sc2c(c1C(=O)NCc1cccnc1)CCCC2)c1ccco1	none
CCN(CC)c1ccc(/C=C2/C(=O)N(c3ccc([N+](=O)[O-])cc3)N=C2N2CCOCC2)cc1	PostGolgi ctrl 34 (no result: Ecoli tolC, HER2 expr 66K)
Cc1ccc(S(=O)(=O)Nc2nc3ccc(S(=O)(=O)N4CCCC4)cc3s2)cc1	none
OCc1nn2c(c1Br)NC(c1ccccc1)CC2C(F)(F)F (configuration not stated)	none
O=C(NCCCN1CCCC1=O)c1cccc(C(F)(F)F)c1	PostGolgi ctrl 35.1
Cc1cccc(C)c1NC(=O)N1C(C(=O)O)CSC1C(=O)O (configuration not stated)	none (no result: Ecoli tolC, HER2 expr 66K)
CCOc1ccc(S(=O)(=O)n2cc(-c3ccc(F)cc3)c(N)n2)cc1	none (no result: Ecoli tolC, HER2 expr 66K)
CC(=O)OCc1c(C(F)(F)F)nn(C)c1SCc1ccc(Cl)cc1	none (no result: Ecoli tolC, HER2 expr 66K)
Cc1ccc2nc(Nc3ccccc3)c(/C=N/O)c(=O)n2c1	HER2 expr 66K -25.1
O=c1oc2cc(Oc3c([N+](=O)[O-])cc(C(F)(F)F)cc3[N+](=O)[O-])ccc2c2c1CCCC2	PostGolgi yeast 106, PostGolgi ctrl 85 (no result: Ecoli tolC, HER2 expr 66K)
CSCSC1=C(C#N)C(c2ccc(Cl)cc2)C(C(C)=O)=C(C)N1 (configuration not stated)	Ecoli tolC 96
COc1ccc(OC)c(NC(=O)Cn2cccc2)c1	none
Cc1ccc(C(=O)Nc2sc3c(c2C(=O)O)CCCCC3)o1	none
CCOC(=O)CSC1=C(C#N)C(c2ccco2)C(C(=O)Nc2cccc(C(F)(F)F)c2)=C(C)N1 (configuration not stated)	Ecoli tolC 61, PostGolgi ctrl 97
CC(C)COn1c(=S)[nH]c2ccccc2c1=O	PostGolgi ctrl 37.9 (no result: Ecoli tolC, HER2 expr 66K)
Brc1cc(Br)c2nc(-c3cccs3)ccc2c1	none (no result: Ecoli tolC, HER2 expr 66K)
CCOc1ncccc1C(=O)OCc1nnc(-c2ccccc2)o1	none
Cc1cc(C(=O)N2CCOCC2)n(-c2ccccc2)n1	none
NS(=O)(=O)c1ccc(Nc2nc(-c3ccc(O)cc3O)cs2)cc1	none (no result: Ecoli tolC, HER2 expr 66K)
CCn1c(CNC(=O)COc2ccc(C(C)C)cc2)nnc1SCC(=O)Nc1ccccc1C(C)C	PostGolgi ctrl 43 (no result: Ecoli tolC, HER2 expr 66K)
Cc1[nH]n(-c2ccccc2)c(=O)c1Sc1ccc(Cl)cc1	PostGolgi ctrl 35 (no result: Ecoli tolC, HER2 expr 66K)
O=C(Nc1ccc(Cl)c(C(F)(F)F)c1)c1ccco1	Ecoli tolC 98.3 (no result: HER2 expr 66K)
Cc1ccc(C)c2[nH]c(=O)c(CN(CC3CCCO3)S(=O)(=O)c3ccc4c(c3)OCCO4)cc12 (configuration not stated)	Ecoli tolC 60
CCOC(=O)C1CN(c2cc3c(cc2F)c(=O)c(C(=O)O)cn3CC)OC1C(=O)OCC (configuration not stated)	Ecoli tolC 98
O=C(Oc1cccc(NC(=O)c2ccco2)c1)c1ccc(Br)c(S(=O)(=O)N2CCCCC2)c1	none (no result: Ecoli tolC, HER2 expr 66K)
CC1=C(C(=O)OC2CCCC2)C(c2ccc(C)o2)C2=C(CC(c3cccs3)CC2=O)N1 (configuration not stated)	Ecoli tolC 65
CCOc1ccc(OCC)c(NC(=O)c2ccc(CNc3c(N4CCOCC4)c(=O)c3=O)cc2)c1	none
CC(C)C(=O)N(Cc1cc2ccccc2[nH]c1=O)C(C)C	none
Cc1ccc(-c2ccc(/C=N/NC(=O)CN3CCCC3)o2)cc1Cl	none (no result: Ecoli tolC, HER2 expr 66K)
CC1(C)CN=C(N2CCN(C3=NCC(C)(C)S3)CC2)S1	none (no result: PostGolgi yeast, Ecoli WT expand, PostGolgi ctrl)
O=C(CNS(=O)(=O)c1ccccc1)N1CCN(c2ccccc2)CC1	PostGolgi ctrl 34
COC(=O)CSc1nc(N2CCCCC2)c2c(c1C#N)CCCC2	Ecoli tolC 64.5, PostGolgi ctrl 38.3
Nc1ccc(-c2nc3c(Cl)c(N)ccc3[nH]2)cc1	PostGolgi ctrl 33
CCOCCNC(=O)c1ccc2c3c(cccc13)CC2	none (no result: Ecoli tolC, HER2 expr 66K)
COc1ccc(NC2=C(C)C(=O)CC2)cc1	PostGolgi ctrl 46
Cc1ccc(C(c2sc3nc(C)nn3c2O)N2CCN(c3ccccc3F)CC2)cc1 (configuration not stated)	HER2 expr 66K -18
CCOc1ccc(N(CC(=O)NC(C)CC)S(=O)(=O)c2c(C)noc2C)cc1 (configuration not stated)	none
O=c1c2cc(Cl)ccc2nc2ccc(N3CCCC3)nn12	none (no result: PostGolgi yeast, Ecoli WT expand, PostGolgi ctrl)
